In assay [1] the test system is Rattus norvegicus. The assay can be described thus: Variation in mean arterial pressure after 20 min of antagonist infusion at a dose of 10 ug/kg.
The subject of assay [2] is Rattus norvegicus. Description: Variation in mean arterial pressure after 40 min of antagonist infusion at a dose of 30 ug/kg.
Assay [3] has as its system Rattus norvegicus. The assay can be described thus: Variation in mean arterial pressure after 40 min of antagonist infusion at a dose of 10 ug/kg.
The subject of assay [4] is Rattus norvegicus. Description: Variation of MAP induced bolus injection of 30 ng/kg of compound during infusion in rat reported as % of control (100) at a dose of 30 ug/kg. The class given is functional. To be noted: in the assay text read “10 ug/kg” for “30 ug/kg”. Summed up:
(§1)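 Same ganglion-blocked, Inactin-anaesthetized rat preparation, with MAP recorded via femoral artery catheter. Antagonist was infused iv for 20 min at 10, 30, 60 or 100 µg/kg per min before AII 30 ng/kg iv bolus challenge. After infusion stopped, AII was repeated at 5-10-min intervals for 1 h. The pressor response was expressed as % of control at 5-60 min, mean ± SEM, n = 2-6.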

Assay [5] relates to Rattus norvegicus. The assay can be described thus: Variation in mean arterial pressure after 60 min of antagonist infusion at a dose of 10 ug/kg.
Assay [6] has as its system Rattus norvegicus. The assay can be described thus: In vivo activity to antagonize the effect of bolus injection of compound at 30 ug/kg in rat. It is filed as functional. To be noted: in the assay text read “angiotensin II at 30 ng/kg” for “compound at 30 ug/kg”. Summed up:
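Male Sprague-Dawley rats (240-400 g) under Inactin (100 mg/kg ip), ganglion-blocked with mecamylamine 3 mg/kg iv and atropine ip. AII 30 ng/kg iv bolus was given four times at 10-min intervals as baseline. Peptide was infused iv for 20 min, then AII was rechallenged. Endpoint was the smallest infusion dose (µg/kg per min) fully blocking the bolus, with time to ~50% recovery after infusion stopped.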

For assay [7], the system named is Rattus norvegicus. The assay can be described thus: Variation in mean arterial pressure after 5 min of antagonist infusion at a dose of 10 ug/kg.
Assay [8] concerns Rattus norvegicus. Description: Variation in mean arterial pressure after 10 min of antagonist infusion at a dose of 10 ug/kg.
Assay [9] has as its system Rattus norvegicus. The assay can be described thus: Variation of MAP induced bolus injection of 100 ug/kg of compound during infusion in rat reported as % of control (100) at a dose of 10 ug/kg. It is filed as functional. Summed up:
as §1

The species named for the next assay is Oryctolagus cuniculus. Description: In vitro myotropic property on the isolated rabbit aorta, expressed as pA2. The class given is functional. To be noted: read-out: pA2 (converted). Summed up:
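Aortic rings from male New Zealand white rabbits (2-2.5 kg) equilibrated 1 h, then set at ~1 g passive tension. Paired rings were used: one received cumulative AII, the other AII with the peptide added 5 min before. AII was given at 30-min intervals with Krebs washes. Responses were taken as % of control maximal contraction, and pA2 was derived by Schild analysis.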

In assay [10] the test system is Rattus norvegicus. Description: Drinking water response evaluated in conscious rat at a dose of 2500 pmol icv. The class given is functional. Summed up:
(§2)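 Conscious Sprague–Dawley rats given AII 100 pmol icv to induce water drinking. Test peptide was given icv at 500 or 2500 pmol, and the drinking response was recorded.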

The test system of assay [11] is Rattus norvegicus. The assay can be described thus: Variation of MAP induced bolus injection of 60 ug/kg of compound during infusion in rat reported as % of control (100) at a dose of 10 ug/kg. The class given is functional. Summed up: as §1
Assay [12] concerns Rattus norvegicus. Description: Drinking water response evaluated in conscious rat at a dose of 500 pmol icv. The class given is functional. Summed up:
as §2

Assay [13] has as its system Rattus norvegicus. Description: Percentage of pressor response to antagonize the effect of bolus injection of compound at a dose of 30 ug/kg/min in rat. It is filed as functional.
The species entered for assay [14] is Rattus norvegicus. Description: In vitro myotropic property in rat stomach, expressed as pA2. It is filed as functional. To be noted: read-out: pA2 (converted).
The test system of assay [15] is Rattus norvegicus. The assay can be described thus: In vivo activity to antagonize the effect of bolus injection of angiotensin II at 30 ng/kg in rat.
In assay [16] the test system is Rattus norvegicus. The assay is described as above. The source holds these as a separate data set.
Assay [17] is filed under the species Rattus norvegicus. The assay can be described thus: In vitro myotropic property in rat isolated uterus, expressed as pA2. The class given is functional. The note with it: read-out: pA2 (converted).
The subject of assay [18] is Rattus norvegicus. The assay can be described thus: Percentage of pressor response to antagonize the effect of bolus injection of compound at a dose of 30 ug/kg per min in rat. The class given is functional.
Assay [19] relates to Rattus norvegicus. Description: Variation in mean arterial pressure after 10 min of antagonist infusion at a dose of 10 ug/kg. The source holds these as a separate data set.
For assay [20], the system named is Rattus norvegicus. Description: Variation in mean arterial pressure after 20 min of antagonist infusion at a dose of 10 ug/kg. This is another data set of the same source.
The subject of assay [21] is Rattus norvegicus. The assay can be described thus: Variation in mean arterial pressure after 60 min of antagonist infusion at a dose of 10 ug/kg. The source holds these as a separate data set.
Assay [22] has as its system Rattus norvegicus. Description: Variation in mean arterial pressure after 5 min of antagonist infusion at a dose of 10 ug/kg. This is another data set of the same source.
Assay [23] has as its system Rattus norvegicus. The assay can be described thus: Variation in mean arterial pressure after 40 min of antagonist infusion at a dose of 10 ug/kg. The source holds these as a separate data set.

Where a SMILES comes first, the peptide text is derived from it. [ ]: non-standard residue; d: D form. Sar = CNCC(=O)O

Turning to `CNCC(=O)N[C@@H](CCCN=C(N)N)C(=O)N[C@H](C(=O)N[C@@H](Cc1ccc(O)cc1)C(=O)N[C@H](C(=O)N[C@@H](Cc1c[nH]cn1)C(=O)N1CCC[C@H]1C(=O)N[C@@H](C)C(=O)O)C(C)C)C(C)C` [listing 1 of 2 here], the Pressor response, % of control was 78% in the assay with Rattus norvegicus [1], 96% in the assay with Rattus norvegicus [2], 96% in the assay on Rattus norvegicus [3] and 50% in the assay on Rattus norvegicus [8]. In addition, the Control in the assay on Rattus norvegicus [4] and with Rattus norvegicus [9] (in the assay text read “30 ng/kg of angiotensin II” for “100 ug/kg of compound”) was 0% each time. The MAP with Rattus norvegicus [5] stood at 94%; with Rattus norvegicus [7], 29%. In the assay on Rattus norvegicus [6], this molecule registered an Antagonist activity of 10 µg/min/kg.
For `CC[C@H](C)[C@H](NC(=O)[C@H](Cc1ccc(O)cc1)NC(=O)[C@@H](NC(=O)[C@H](CCCN=C(N)N)NC(=O)CNC)C(C)C)C(=O)N[C@@H](Cc1c[nH]cn1)C(=O)N1CCC[C@H]1C(=O)O` [listing 1 of 2 here], the Kb in the assay listed under Oryctolagus cuniculus was 31.6 nM.
The same measure, in the same setting: then `CC[C@H](C)[C@H](NC(=O)[C@H](Cc1ccc(O)cc1)NC(=O)[C@@H](NC(=O)[C@H](CCCN=C(N)N)NC(=O)CNC)C(C)C)C(=O)N[C@@H](Cc1c[nH]cn1)C(N)=O` (H-[Sar]RVYIH-NH2), with > 1000 nM; and `CC[C@H](C)[C@H](NC(=O)[C@H](Cc1ccc(O)cc1)NC(=O)[C@@H](NC(=O)[C@H](CCCN=C(N)N)NC(=O)CNC)C(C)C)C(=O)N[C@@H](Cc1c[nH]cn1)C(=O)N(C)CC(N)=O` (H-[Sar]RVYIH[Sar]-NH2), with > 1000 nM.
`CC[C@H](C)[C@H](NC(=O)[C@H](Cc1ccc(O)cc1)NC(=O)[C@@H](NC(=O)[C@H](CCCN=C(N)N)NC(=O)CNC)C(C)C)C(=O)N[C@@H](Cc1c[nH]cn1)C(=O)N1CCC[C@H]1C(N)=O` [listing 1 of 2 here]: the Water intake in the assay with Rattus norvegicus [10] was determined as 10.8 ml 20min-1; in the assay with Rattus norvegicus [12], 10 ml 20min-1. This molecule also had a Control in the assay on Rattus norvegicus [11] of 6%. For the same molecule, in the assay with Rattus norvegicus [6], the Antagonist activity was found to be 60 µg/min/kg. The molecule also had an Agonist activity in the assay on Rattus norvegicus [13] of 60%.
`CNCC(=O)N[C@@H](CCCN=C(N)N)C(=O)N[C@H](C(=O)N[C@@H](Cc1ccc(O)cc1)C(=O)N[C@H](C(=O)N[C@@H](Cc1c[nH]cn1)C(=O)N1CCC[C@H]1C(=O)N[C@@H](C)C(=O)O)C(C)C)C(C)C` [listing 2 of 2 here]: in the assay filed under Rattus norvegicus [14], the Kb was 5.01 nM.
As to `CC[C@H](C)[C@H](NC(=O)[C@H](Cc1ccc(O)cc1)NC(=O)[C@@H](NC(=O)[C@H](CCCN=C(N)N)NC(=O)CNC)C(C)C)C(=O)N[C@@H](Cc1c[nH]cn1)C(=O)N(C)C` (H-[Sar]RVYIH-NMe2) [listing 1 of 2 here], in the assay filed under Oryctolagus cuniculus, the Kb was 89.1 nM.
On the same count and under the same terms, then `CC[C@H](C)[C@H](NC(=O)[C@H](Cc1ccc(O)cc1)NC(=O)[C@@H](NC(=O)[C@H](CCCN=C(N)N)NC(=O)CNC)C(C)C)C(=O)N[C@@H](Cc1c[nH]cn1)C(=O)NCC(N)=O` (H-[Sar]RVYIHG-NH2), with > 1000 nM.
As to `CC[C@H](C)[C@H](NC(=O)[C@H](Cc1ccc(O)cc1)NC(=O)[C@@H](NC(=O)[C@H](CCCN=C(N)N)NC(=O)[C@@H](N)CC(=O)O)C(C)C)C(=O)N[C@@H](Cc1c[nH]cn1)C(=O)N1CCC[C@@H]1C(=O)O`, the Kb in the assay filed under Oryctolagus cuniculus was > 1000 nM. The molecule also displayed a Water intake in the assay on Rattus norvegicus [12] of 6.1 ml 20min-1. In addition, the Antagonist activity in the assay on Rattus norvegicus [15] is >300 µg/min/kg.
`CC[C@H](C)[C@H](NC(=O)[C@H](Cc1ccc(OC)cc1)NC(=O)[C@@H](NC(=O)[C@H](CCCN=C(N)N)NC(=O)CNC)C(C)C)C(=O)N[C@@H](Cc1c[nH]cn1)C(=O)N1CCC[C@H]1C(=O)N[C@@H](Cc1ccccc1)C(=O)O`: in the assay on Rattus norvegicus [16], the Antagonist activity amounted to 30 µg/min/kg. The Kb in the assay listed under Rattus norvegicus [17] is 25.1 nM. The Water intake with Rattus norvegicus [12] is reported as 3.1 ml 20min-1. For the same molecule, the Agonist activity in the assay on Rattus norvegicus [18] amounted to 60%.
Take `CC[C@H](C)[C@H](NC(=O)[C@H](Cc1ccc(O)cc1)NC(=O)[C@@H](NC(=O)[C@H](CCCN=C(N)N)NC(=O)CNC)C(C)C)C(=O)N[C@@H](Cc1c[nH]cn1)C(=O)N1CCC[C@H]1C(=O)O` [listing 2 of 2 here]: the Antagonist activity in the assay with Rattus norvegicus [6] is >100 µg/min/kg. For the same molecule, in the assay on Rattus norvegicus [18], the Agonist activity worked out at 45%. Besides, the Pressor response, % of control with Rattus norvegicus [8] turned out to be 36%. In the assay with Rattus norvegicus [9], this molecule displayed a Control of 9%.
Turning to H-DRVYIH-NH2, the Kb in the assay listed under Oryctolagus cuniculus was > 1000 nM.
On to `CC[C@H](C)[C@H](NC(=O)[C@H](Cc1ccc(O)cc1)NC(=O)[C@@H](NC(=O)[C@H](CCCN=C(N)N)NC(=O)CNC)C(C)C)C(=O)N[C@@H](Cc1c[nH]cn1)C(=O)N(C)C` (H-[Sar]RVYIH-NMe2) [listing 2 of 2 here], for which the Pressor response, % of control with Rattus norvegicus [19] was 13%; in the assay with Rattus norvegicus [20], 28%; in the assay on Rattus norvegicus [22], 10%; in the assay on Rattus norvegicus [23], 67%. This molecule came in with an MAP in the assay with Rattus norvegicus [21] of 82%. The Antagonist activity with Rattus norvegicus [6] came out at 100 µg/min/kg. The same molecule had an Agonist activity with Rattus norvegicus [18] of 50%. In the assay on Rattus norvegicus [9], this molecule gave a Control of 5%.
For `CC[C@H](C)[C@H](NC(=O)[C@H](Cc1ccc(OC)cc1)NC(=O)[C@@H](NC(=O)[C@H](CCCN=C(N)N)NC(=O)CNC)C(C)C)C(=O)N[C@@H](Cc1c[nH]cn1)C(=O)N1CCC[C@H]1C(N)=O` [listing 1 of 2 here], in the assay listed under Oryctolagus cuniculus, the Kb is 20 nM.
On the same count and under the same terms, then `CC[C@H](C)[C@H](NC(=O)[C@H](Cc1ccc(O)cc1)NC(=O)[C@@H](NC(=O)[C@H](CCCN=C(N)N)NC(=O)CNC)C(C)C)C(=O)N[C@@H](Cc1c[nH]cn1)C(=O)N1CCC[C@H]1C(N)=O` [listing 2 of 2 here], with 25.1 nM.
Regarding `CC[C@H](C)[C@H](NC(=O)[C@H](Cc1ccc(OC)cc1)NC(=O)[C@@H](NC(=O)[C@H](CCCN=C(N)N)NC(=O)CNC)C(C)C)C(=O)N[C@@H](Cc1c[nH]cn1)C(=O)N1CCC[C@H]1C(N)=O` [listing 2 of 2 here], the Pressor response, % of control in the assay with Rattus norvegicus [1] turned out to be 89%; in the assay on Rattus norvegicus [3], 91%; in the assay on Rattus norvegicus [8], 86%. In addition, the MAP in the assay with Rattus norvegicus [5] is 100%; with Rattus norvegicus [7], 70%. In the assay with Rattus norvegicus [6], the Antagonist activity is >100 µg/min/kg. Besides, the Control in the assay on Rattus norvegicus [9] is reported as 19%. The molecule further registered an Agonist activity in the assay with Rattus norvegicus [13] of 65%.
For the molecule `CC[C@H](C)[C@H](NC(=O)[C@H](Cc1ccc(O)cc1)NC(=O)[C@@H](NC(=O)[C@H](CCCN=C(N)N)NC(=O)[C@@H](N)CC(=O)O)C(C)C)C(=O)N[C@@H](Cc1c[nH]cn1)C(=O)N(C)CC(N)=O` (H-DRVYIH[Sar]-NH2), in the assay listed under Oryctolagus cuniculus, the Kb is > 1000 nM.

For the origin of these results see ChEMBL document CHEMBL1125062, “Structure-activity relationships for the carboxy-terminus truncated analogues of angiotension II, a new class of angiotensin II antagonists” (J Med Chem, 1990).
